Test results reported in ChEMBL document CHEMBL1142193, “Dual targeting of GyrB and ParE by a novel aminobenzimidazole class of antibacterial compounds” (2007).
Values after ≈ are worked out from the molar mass of the structure shown. Active and inactive are the calls of the source. The rule behind the calls is not given here.

Columns and labels:
Staphylococcus aureus [1] = assay: Inhibition of RNA synthesis in Staphylococcus aureus ATCC 29213 assessed as [3H]uridine incorporation; type: functional
Summary of the method: (§1)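 Log-phase cells exposed in duplicate to compound at 5x MIC; labelled-precursor uptake measured over 15 min, stopped with 10% trichloroacetic acid. Incorporation expressed as percent of untreated control (taken as 100%).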

Staphylococcus aureus [2] = assay: Inhibition of protein synthesis in Staphylococcus aureus ATCC 29213 assessed as [3H]aminoacid incorporation; type: functional
Haemophilus influenzae [3] = assay: Antibacterial activity against novobiocin-resistant Haemophilus influenzae ATCC 51907 with GyrB R140H mutation after 18 to 20 hrs; type: functional
Summary of the method: (§2)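 MICs followed CLSI guidelines. Strains were grown overnight at 35°C on solid medium. Inocula were prepared with a Prompt system. Compounds were serially diluted twofold in 100% DMSO at 200x and diluted 1:200 into medium, for a final 0.5% DMSO. Plates were incubated at 35°C for 18 to 20 h and read visually. A twofold MIC variation was taken as assay error.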

Staphylococcus aureus [4] = assay: Antibacterial activity against Staphylococcus aureus ATCC 29213 carrying plasmid expressing GyrB T173I mutant; type: functional
Staphylococcus aureus [5] = assay: Antibacterial activity against Staphylococcus aureus ATCC 29213 with GyrB T173I and GrlB T166A mutation after 18 to 20 hrs; type: functional; summary of the method: as §2
Staphylococcus aureus [6] = assay: Antibacterial activity against Staphylococcus aureus ATCC 29213 with GyrB T173N mutation without plasmid; type: functional
Enterococcus faecalis [7] = assay: Antibacterial activity against Enterococcus faecalis ATCC 29212 with ParE T169A mutation after 18 to 20 hrs; type: functional; summary of the method: as §2
Staphylococcus aureus [8] = assay: Antibacterial activity against Staphylococcus aureus ATCC 29213 with GyrB T173N and GrlB T166A mutation after 18 to 20 hrs; type: functional; summary of the method: as §2
Enterococcus faecalis [9] = assay: Antibacterial activity against Enterococcus faecalis ATCC 29212 after 18 to 20 hrs; type: functional; summary of the method: as §2
Staphylococcus aureus [10] = assay: Antibacterial activity against Staphylococcus aureus ATCC 29213 with GyrB T173I mutation without plasmid; type: functional
Staphylococcus aureus [11] = assay: Inhibition of DNA synthesis in Staphylococcus aureus ATCC 29213 assessed as [3H]thymidine incorporation; type: functional; summary of the method: as §1
Haemophilus influenzae [12] = assay: Antibacterial activity against Haemophilus influenzae ATCC 51907 with GyrB T169I mutation after 18 to 20 hrs; type: functional; summary of the method: as §2
Staphylococcus aureus [13] = assay: Antibacterial activity against Staphylococcus aureus ATCC 29213 with GyrB T173N mutation after 18 to 20 hrs; type: functional; summary of the method: as §2
Enterococcus faecalis [14] = assay: Antibacterial activity against Enterococcus faecalis ATCC 29212 with GyrB T167I mutation after 18 to 20 hrs; type: functional; summary of the method: as §2
Enterococcus faecalis [15] = assay: Antibacterial activity against Enterococcus faecalis ATCC 29212 with GyrB T167A mutation after 18 to 20 hrs; type: functional; summary of the method: as §2
Haemophilus influenzae [16] = assay: Antibacterial activity against novobiocin-resistant Haemophilus influenzae ATCC 51907 with GyrB R140C mutation after 18 to 20 hrs; type: functional; summary of the method: as §2
Staphylococcus aureus [17] = assay: Antibacterial activity against novobiocin-resistant Staphylococcus aureus ATCC 29213 with GyrB R144I mutation after 18 to 20 hrs; type: functional; summary of the method: as §2
Enterococcus faecalis [18] = assay: Antibacterial activity against Enterococcus faecalis ATCC 29212 with GyrB T167A and ParE T169A mutation after 18 to 20 hrs; type: functional; summary of the method: as §2
Streptococcus pneumoniae [19] = assay: Antibacterial activity against Streptococcus pneumoniae ATCC BAA-255 with ParE T172A mutation after 18 to 20 hrs; type: functional; summary of the method: as §2
Staphylococcus aureus [20] = assay: Antibacterial activity against Staphylococcus aureus ATCC 29213 carrying plasmid expressing wild type GyrB; type: functional
Haemophilus influenzae [21] = assay: Antibacterial activity against Haemophilus influenzae ATCC 51907 after 18 to 20 hrs; type: functional; summary of the method: as §2
Staphylococcus aureus [22] = assay: Antibacterial activity against Staphylococcus aureus ATCC 29213 carrying plasmid expressing GyrB T173N mutant; type: functional
Enterococcus faecalis [23] = assay: Antibacterial activity against Enterococcus faecalis ATCC 29212 with GyrB T167I and ParE T169A mutation after 18 to 20 hrs; type: functional; summary of the method: as §2
Staphylococcus aureus [24] = assay: Antibacterial activity against Staphylococcus aureus ATCC 29213 after 18 to 20 hrs; type: functional; summary of the method: as §2
Staphylococcus aureus [25] = assay: Antibacterial activity against Staphylococcus aureus ATCC 29213 with GyrB T173I mutation after 18 to 20 hrs; type: functional; summary of the method: as §2
Staphylococcus aureus [26] = assay: Antibacterial activity against Staphylococcus aureus ATCC 29213 carrying plasmid expressing GyrB R144I mutant; type: functional
Streptococcus pneumoniae [27] = assay: Antibacterial activity against Streptococcus pneumoniae ATCC BAA-255 with GyrB T172A and ParE T172A mutation after 18 to 20 hrs; type: functional; summary of the method: as §2
Haemophilus influenzae [28] = assay: Antibacterial activity against novobiocin-resistant Haemophilus influenzae ATCC 51907 with GyrB R140L mutation after 18 to 20 hrs; type: functional; summary of the method: as §2
Staphylococcus aureus [29] = assay: Antibacterial activity against Staphylococcus aureus ATCC 29213 without plasmid; type: functional
Streptococcus pneumoniae [30] = assay: Antibacterial activity against novobiocin-resistant Streptococcus pneumoniae ATCC BAA-255 with GyrB S127L mutation after 18 to 20 hrs; type: functional; summary of the method: as §2
Staphylococcus aureus [31] = assay: Antibacterial activity against Staphylococcus aureus ATCC 29213 with GyrB R144I mutation without plasmid; type: functional
Escherichia coli = assay: Reduction in steady-state levels of supercoiled pUC18 in Escherichia coli CAG12184 tolC mutant; type: functional, organism-based
Summary of the method: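 Cells carrying pUC18 grown at 37°C in caMHB with 100 µg/ml ampicillin to OD600 0.5, then exposed 1 h at 37°C with shaking to a twofold dilution series spanning the MIC. Plasmid isolated, concentrated, run on 1% TBE-agarose alongside supercoiled markers for 16 h, stained with ethidium bromide.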

Streptococcus pneumoniae [32] = assay: Antibacterial activity against Streptococcus pneumoniae ATCC BAA-255 after 18 to 20 hrs; type: functional; summary of the method: as §2
Streptococcus pneumoniae [33] = assay: Antibacterial activity against Streptococcus pneumoniae ATCC BAA-255 with ParE T172I mutation after 18 to 20 hrs; type: functional; summary of the method: as §2

| SMILES | Activity (Staphylococcus aureus [1]) | Activity (Staphylococcus aureus [2]) | MIC (Haemophilus influenzae [3]) | MIC (Staphylococcus aureus [4]) | MIC (Staphylococcus aureus [5]) | MIC (Staphylococcus aureus [6]) | MIC (Enterococcus faecalis [7]) | MIC (Staphylococcus aureus [8]) | MIC (Enterococcus faecalis [9]) | MIC (Staphylococcus aureus [10]) | MIC (Haemophilus influenzae [12]) | MIC (Staphylococcus aureus [13]) | MIC (Enterococcus faecalis [14]) | MIC (Enterococcus faecalis [15]) | MIC (Haemophilus influenzae [16]) | MIC (Staphylococcus aureus [17]) | MIC (Enterococcus faecalis [18]) | MIC (Streptococcus pneumoniae [19]) | MIC (Staphylococcus aureus [20]) | MIC (Haemophilus influenzae [21]) | other results |
| --- | --- | --- | --- | --- | --- | --- | --- | --- | --- | --- | --- | --- | --- | --- | --- | --- | --- | --- | --- | --- | --- |
| CO[C@H]1/C=C/O[C@@]2(C)Oc3c(C)c(O)c4c(O)c(c(/C=N/N5CCN(C)CC5)c(O)c4c3C2=O)NC(=O)/C(C)=C\C=C\[C@H](C)[C@H](O)[C@@H](C)[C@@H](O)[C@@H](C)[C@H](OC(C)=O)[C@@H]1C | Active | Active |  |  |  |  |  |  |  |  |  |  |  |  |  |  |  |  |  |  |  |
| O=C(O)c1cn(C2CC2)c2cc(N3CCNCC3)c(F)cc2c1=O [CIPROFLOXACIN] | inactive | inactive | 0.004 µg/mL (≈ 0.0121 µM) | 0.25 µg/mL (≈ 0.754 µM) | 0.25 µg/mL (≈ 0.754 µM) | 0.25 µg/mL (≈ 0.754 µM) | 1 µg/mL (≈ 3.02 µM) | 0.25 µg/mL (≈ 0.754 µM) | 1 µg/mL (≈ 3.02 µM) | 0.25 µg/mL (≈ 0.754 µM) | 0.004 µg/mL (≈ 0.0121 µM) | 0.25 µg/mL (≈ 0.754 µM) | 1 µg/mL (≈ 3.02 µM) | 0.5 µg/mL (≈ 1.51 µM) | 0.004 µg/mL (≈ 0.0121 µM) | 0.25 µg/mL (≈ 0.754 µM) | 0.5 µg/mL (≈ 1.51 µM) | 0.25 µg/mL (≈ 0.754 µM) | 0.25 µg/mL (≈ 0.754 µM) | 0.004 µg/mL (≈ 0.0121 µM) | Activity (Staphylococcus aureus [11]): Active; MIC (Staphylococcus aureus [22]): 0.25 µg/mL (≈ 0.754 µM); MIC (Enterococcus faecalis [23]): 0.5 µg/mL (≈ 1.51 µM); MIC (Staphylococcus aureus [24]): 0.25 µg/mL (≈ 0.754 µM); MIC (Staphylococcus aureus [25]): 0.25 µg/mL (≈ 0.754 µM); MIC (Staphylococcus aureus [26]): 0.25 µg/mL (≈ 0.754 µM); MIC (Streptococcus pneumoniae [27]): 0.25 µg/mL (≈ 0.754 µM); MIC (Haemophilus influenzae [28]): 0.004 µg/mL (≈ 0.0121 µM); MIC (Staphylococcus aureus [29]): 0.25 µg/mL (≈ 0.754 µM); MIC (Streptococcus pneumoniae [30]): 0.25 µg/mL (≈ 0.754 µM); MIC (Staphylococcus aureus [31]): 0.25 µg/mL (≈ 0.754 µM) |
| CCNC(=O)Nc1nc2cc(-c3cnc(OC)nc3)c(OC)cc2[nH]1 |  |  | 2 µg/mL (≈ 5.84 µM) | 8 µg/mL (≈ 23.4 µM) | > 64 µg/mL | 8 µg/mL (≈ 23.4 µM) | 8 µg/mL (≈ 23.4 µM) | > 64 µg/mL | 1 µg/mL (≈ 2.92 µM) | 8 µg/mL (≈ 23.4 µM) | > 64 µg/mL | 16 µg/mL (≈ 46.7 µM) | 1 µg/mL (≈ 2.92 µM) | 0.5 µg/mL (≈ 1.46 µM) | 2 µg/mL (≈ 5.84 µM) | 4 µg/mL (≈ 11.7 µM) | > 64 µg/mL | 8 µg/mL (≈ 23.4 µM) | 2 µg/mL (≈ 5.84 µM) | 4 µg/mL (≈ 11.7 µM) | Inhibition (Staphylococcus aureus [11]): 80%; Inhibition (Staphylococcus aureus [1]): 20%; Inhibition (Staphylococcus aureus [2]): 20%; MIC (Staphylococcus aureus [22]): 8 µg/mL (≈ 23.4 µM); MIC (Enterococcus faecalis [23]): > 64 µg/mL; Activity (Escherichia coli): Dose-dependent effect; MIC (Staphylococcus aureus [24]): 2 µg/mL (≈ 5.84 µM); MIC (Staphylococcus aureus [25]): 16 µg/mL (≈ 46.7 µM); MIC (Staphylococcus aureus [26]): 2 µg/mL (≈ 5.84 µM); MIC (Streptococcus pneumoniae [27]): 64 µg/mL (≈ 187 µM); MIC (Haemophilus influenzae [28]): 4 µg/mL (≈ 11.7 µM); MIC (Streptococcus pneumoniae [32]): 0.5 µg/mL (≈ 1.46 µM); MIC (Staphylococcus aureus [29]): 2 µg/mL (≈ 5.84 µM); MIC (Streptococcus pneumoniae [33]): 4 µg/mL (≈ 11.7 µM); MIC (Streptococcus pneumoniae [30]): 0.5 µg/mL (≈ 1.46 µM); MIC (Staphylococcus aureus [31]): 2 µg/mL (≈ 5.84 µM) |
